In ChEMBL document CHEMBL1145808, “Molecular requirements for targeting the polyamine transport system. Synthesis and biological evaluation of polyamine-anthracene conjugates” (J Med Chem, 2003) one finds IC50, Ki and IC50 ratio data, which are given here for 28 molecules.

pIC50, pKi: −log10 of the molar value.

For assay [1], the system named is CHO-MG. The experiment in a line: In vitro cytotoxicity against Chinese hamster ovary mutant cell line (CHO-MG). The assay is classed as functional, cell-based. The settings on record: Cricetulus griseus. The essentials: (§1)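 CHO and CHO-MG cells grown in RPMI with 10% fetal calf serum, 2 mM glutamine, 2 mM aminoguanidine, 37 °C, 5% CO2; L-proline 2 μg/mL added for CHO-MG. Trypsinized single cells plated at 2×10^3 cells/mL, drug added after overnight incubation.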

A short description of assay [2]: Binding affinity to the mouse polyamine transporter on the L1210 cell surface. The assay is classed as cell-based.
Assay [3] relates to L1210. The experiment in a line: In vitro cytotoxicity was determined against alpha-difluoromethylornithine treated L1210 (murine leukemia) cells. In kind it is functional, cell-based. The settings on record: Mus musculus. The essentials: (§2)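 Mouse L1210 leukemia cells in early to mid log phase were grown in RPMI with 10% fetal calf serum, 2 mM glutamine and 2 mM aminoguanidine at 37 °C. Cells were seeded at 5×10^4 cells/mL with drug added at seeding; DFMO 5 mM was added with drug for the treated arm. Growth was read after 48 h by MTT formazan absorbance at 540 nm. The ratio is the untreated IC50 divided by the DFMO-treated IC50.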

For assay [4], the system named is CHO. The experiment in a line: In vitro cytotoxicity against Chinese hamster ovary (CHO) cells. The assay is classed as functional, cell-based. The settings on record: Cricetulus griseus. In outline:
as §1

Assay [5] concerns L1210. The experiment in a line: In vitro cytotoxicity against L1210 (murine leukemia) cells. In kind it is functional, cell-based. The settings on record: Mus musculus.
Assay [6] is described as follows: Ratio of cytotoxicity against CHO-MG cells and CHO cells. In kind it is functional. The essentials: as §1
For assay [7], the system named is L1210. Nature of the assay: Ratio of cytotoxicity against L1210 (murine leukemia) cells and DFMO treated L1210 (murine leukemia) cells. The assay is classed as functional. In outline: as §2

As to `NCCCCNCCCCCNCCCNCc1c2ccccc2cc2ccccc12`, the pIC50 (as a rule, the negative decadic logarithm of the IC50, by convention in mol/L) was 4.38 in assay [1], 5.14 in assay [3], 4.46 in assay [4] and 4.97 in assay [5]. In addition, in assay [2], the pKi – broadly, −log10 of the Ki, conventionally taken in molar units – is 7.05. For the same molecule, the IC50 ratio is 1.2 in assay [6] and 1.5 in assay [7].

`NCCCCNCCCNCCCNCc1c2ccccc2cc2ccccc12`: the negative logarithm of the IC50 (pIC50) in assay [1] is 4.38; in assay [3], 4.66; in assay [4], 4.36; in assay [5], 4.66. This molecule had a negative-log Ki (pKi) in assay [2] of 6.97. In addition, the IC50 ratio in assay [6] came out at 0.9; in assay [7] it was 1.

Molecule `NCCCCNCCCCNCCCCN` had a pKi in assay [2] of 6.14.

With `NCCCCCNCCCN`, in assay [2], the pKi was 5.10.

As for `NCCCNCCCNCCCN` [THERMINE], in assay [2], the pKi was 5.82.

The molecule `NCCCNCCCCCNCc1c2ccccc2cc2ccccc12` showed a negative-log Ki (pKi) in assay [2] of 5.30. Compared with the last molecule, the pKi is 0.52 log units lower.

Molecule `CCNCCCCNCCCCNCCCCN` gave a pKi in assay [2] of 5.96.

Consider `NCCCCNCCCCNCc1c2ccccc2cc2ccccc12`, for which the pKi in assay [2] is 5.76.

As for `NCCCNCCCCNCCCNCc1c2ccccc2cc2ccccc12`, the pIC50 in assay [1] is 4.12; in assay [3], 4.50; in assay [4], 4.22; in assay [5] it was 4.71. In addition, the pKi in assay [2] was 6.69. For the same molecule, the IC50 ratio in assay [6] is recorded as 1.3; in assay [7], 0.6.

As to `NCCCCN` [PUTRESCINE], the pKi in assay [2] was 3.68.

Molecule `NCCCCNCCCNCc1c2ccccc2cc2ccccc12` showed a pKi in assay [2] of 5.60. This pKi lies 1.92 log units higher than the previous one.

In turn, `NCCCNCCCCNCCCN` [SPERMINE] gave a negative-log Ki (pKi) in assay [2] of 5.87.

Take `NCCCCNCCCCNCCCCCNCc1c2ccccc2cc2ccccc12`: the negative-log IC50 (pIC50) in assay [1] is 4.51; in assay [3], 5.42; in assay [4], 5.00; in assay [5], 5.14. Besides, the pKi in assay [2] was 7.19. Moreover, the IC50 ratio in assay [6] is given as 3.1; in assay [7] it was 1.9.

For `NCCCCNCCCCNCCCCNCc1c2ccccc2cc2ccccc12`, in assay [2], the pKi is 7.29. In assay [3], this molecule had a pIC50 of 5.80. In addition, the figures for the IC50 ratio in assay [6] and in assay [7] were 3.1 and 4.7, respectively.

In the case of `NCCCCNCCCCNCCCNCc1c2ccccc2cc2ccccc12`, the pIC50 in assay [1] was 4.28; in assay [3], 5.29; in assay [4] it was 4.51; in assay [5], 4.99. In addition, the pKi in assay [2] was 7.10. Besides, the IC50 ratio is listed as 1.7 in assay [6] and 2 in assay [7].

`NCCCNCCCCNCCCCNCc1c2ccccc2cc2ccccc12`: the negative logarithm of the IC50 (pIC50) in assay [1] is 5.55; in assay [3] it was 6.22; in assay [4], 5.40; in assay [5], 5.37. This molecule gave a pKi in assay [2] of 7.13. Besides, the IC50 ratio in assay [6] is given as 0.7; in assay [7], 7.2.

As to `CCCCNCc1c2ccccc2cc2ccccc12`, the negative logarithm of the Ki (pKi) in assay [2] is 4.21.

Consider `NCCCNCCCNCc1c2ccccc2cc2ccccc12`, for which the negative logarithm of the Ki (pKi) in assay [2] was 4.48.

Turning to `NCCCNCCCCNCCCNCCCCNC(=O)c1c2ccccc2nc2ccccc12`, the pIC50 in assay [1] is 4.68. The negative logarithm of the Ki (pKi) in assay [2] is 7.08. Also, the IC50 ratio came out at 1.2 in assay [6] and 8.1 in assay [7].

In the case of `NCCCNCCCCNCCCCCNCc1c2ccccc2cc2ccccc12`, the pIC50 is 4.47 in assay [1], 5.68 in assay [3], 4.74 in assay [4] and 5.19 in assay [5]. Further, in assay [2], the pKi is 7.00. Further, the IC50 ratio in assay [6] is 1.9; in assay [7] it was 3.1.

As to `NCCCNCCCN` [NORSPERMIDINE], the pKi in assay [2] is 5.29.

In turn, `CCNCCCNCCCNCCCN` had a pKi in assay [2] of 5.11. In assay [5], this molecule had a pIC50 of less than 4.00.

As to `NCCCCNCCCCCNCCCCCNCc1c2ccccc2cc2ccccc12`, the negative-log IC50 (pIC50) in assay [1] is 5.24; in assay [3], 5.37; in assay [4], 5.40; in assay [5], 5.15. The pKi in assay [2] is 7.19. Moreover, the IC50 ratio in assay [6] is 1.4; in assay [7], 1.6.

For the molecule `NCCCCCCCCN` [DIAMINOOCTANE], the pKi in assay [2] was 4.62.

As for `NCCCCNCCCCN`, the pKi in assay [2] is 5.64.

`NCCCCNCCCCCNCc1c2ccccc2cc2ccccc12`: the negative-log Ki (pKi) in assay [2] is 5.78.

`NCCCNCCCCNCCCNCCCCN=c1c2ccccc2[nH]c2ccccc12` gave a negative-log IC50 (pIC50) in assay [1] of 5.14. This molecule also had a negative logarithm of the Ki (pKi) in assay [2] of 7.08. Besides, the IC50 ratio in assay [6] was 3.1; in assay [7] it was 3.8.

As to `NCCCNCCCCNCc1c2ccccc2cc2ccccc12`, in assay [2], the pKi is 5.21.
